Data from ChEMBL document CHEMBL4354826, “Structure-Based Discovery of SD-36 as a Potent, Selective, and Efficacious PROTAC Degrader of STAT3 Protein” (J Med Chem, 2019).
Activity calls are given as the source filed them. The calls are words filed in the database; no cut-off is given here.

Assays:
[1] = Antiproliferative activity against human MOLM16 cells assessed as reduction in cell viability incubated for 4 days by cell-titer glo luminescent assay; format: functional, cell-based; conditions: MOLM16, 96 h
How it was run: (§1)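 Viability assay: cells incubated with serially diluted compounds for 4 days, viability read by CellTiter-Glo luminescence; IC50 from concentration–response.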

[2] = target: T1, Protein cereblon/Signal transducer and activator of transcription 3 (Homo sapiens, UniProt P40763+Q96SW2); experiment: Protac activity at CRBN/STAT3 in human MOLM16 cells assessed as degradation of phosphorylated STAT3 Y705 upto 10 uM incubated for 4 hrs by Western blot analysis; format: cell-based
How it was run: (§2)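 Molm-16 cells treated 4 h with serially diluted compound. Lysates immunoblotted (SDS–PAGE, PVDF, 5% blocker/TBST, chemiluminescence) for total STAT3 and pSTAT3 Y705. DC50 taken as the concentration reducing total STAT3 by 50%.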
Target sequence in this assay (P40763 2-770 limits assumed): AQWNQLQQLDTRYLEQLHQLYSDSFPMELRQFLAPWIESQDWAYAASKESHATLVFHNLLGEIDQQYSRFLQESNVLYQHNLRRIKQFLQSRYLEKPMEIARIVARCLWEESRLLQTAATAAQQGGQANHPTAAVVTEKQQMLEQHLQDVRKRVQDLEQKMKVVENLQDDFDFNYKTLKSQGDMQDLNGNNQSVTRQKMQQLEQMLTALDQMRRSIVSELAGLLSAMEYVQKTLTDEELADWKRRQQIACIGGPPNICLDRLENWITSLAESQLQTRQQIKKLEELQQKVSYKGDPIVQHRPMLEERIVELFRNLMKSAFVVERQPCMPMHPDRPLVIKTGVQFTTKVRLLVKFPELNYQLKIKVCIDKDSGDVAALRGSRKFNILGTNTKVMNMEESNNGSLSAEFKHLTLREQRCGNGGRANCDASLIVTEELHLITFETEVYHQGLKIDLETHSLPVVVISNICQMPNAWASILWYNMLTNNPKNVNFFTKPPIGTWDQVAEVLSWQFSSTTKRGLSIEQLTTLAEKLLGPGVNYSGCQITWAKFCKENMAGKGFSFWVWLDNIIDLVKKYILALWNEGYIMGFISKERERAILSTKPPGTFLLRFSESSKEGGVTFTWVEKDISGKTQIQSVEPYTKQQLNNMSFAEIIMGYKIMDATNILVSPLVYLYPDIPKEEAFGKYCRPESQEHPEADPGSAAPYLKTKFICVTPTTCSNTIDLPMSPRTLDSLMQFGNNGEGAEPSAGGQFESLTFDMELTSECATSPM
Target sequence in this assay (Q96SW2 whole entry partner): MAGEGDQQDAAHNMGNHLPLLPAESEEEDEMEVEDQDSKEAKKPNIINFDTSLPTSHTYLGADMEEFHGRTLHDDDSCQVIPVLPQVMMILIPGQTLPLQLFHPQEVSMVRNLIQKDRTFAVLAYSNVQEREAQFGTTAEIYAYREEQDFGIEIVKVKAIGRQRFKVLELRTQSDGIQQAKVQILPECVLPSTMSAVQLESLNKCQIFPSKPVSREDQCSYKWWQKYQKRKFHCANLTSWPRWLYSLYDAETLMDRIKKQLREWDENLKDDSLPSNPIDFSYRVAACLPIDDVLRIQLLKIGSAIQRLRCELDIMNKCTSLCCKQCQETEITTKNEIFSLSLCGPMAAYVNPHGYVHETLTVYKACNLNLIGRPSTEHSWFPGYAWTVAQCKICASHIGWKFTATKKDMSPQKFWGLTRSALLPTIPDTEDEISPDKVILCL

[3] = target: T1, Protein cereblon/Signal transducer and activator of transcription 3; experiment: Protac activity at CRBN/STAT3 in human MOLM16 cells assessed as degradation of STAT3 incubated for 4 hrs by Western blot analysis; format: cell-based; how it was run: as §2
[4] = target: T1, Protein cereblon/Signal transducer and activator of transcription 3; experiment: Protac activity at CRBN/STAT3 in human MOLM16 cells assessed as degradation of STAT3 up to 10 uM incubated for 4 hrs by Western blot analysis; format: cell-based; how it was run: as §2
Target sequence in this assay (P40763 2-770 limits assumed): as the sequence (P40763 2-770 limits assumed) above
Target sequence in this assay (Q96SW2 whole entry partner): as the sequence (Q96SW2 whole entry partner) above

[5] = target: T2, Signal transducer and activator of transcription 3 (Homo sapiens, UniProt P40763); experiment: Binding affinity to recombinant human His/SUMO-tagged STAT3 (127 to 688 residues) expressed in Escherichia coli Rosetta (DE3) incubated for 1 hr by fluorescence polarization assay
[6] = target: T1, Protein cereblon/Signal transducer and activator of transcription 3; experiment: Protac activity at CRBN/STAT3 in human MOLM16 cells assessed as degradation of STAT3 at 1 uM incubated for 4 hrs by Western blot analysis; format: cell-based; how it was run: as §2
Target sequence in this assay (P40763 2-770 limits assumed): as the sequence (P40763 2-770 limits assumed) above
Target sequence in this assay (Q96SW2 whole entry partner): as the sequence (Q96SW2 whole entry partner) above

[7] = target: T1, Protein cereblon/Signal transducer and activator of transcription 3; experiment: Protac activity at CRBN/STAT3 in human MOLM16 cells assessed as degradation of phosphorylated STAT3 Y705 at 1 uM incubated for 4 hrs by Western blot analysis; format: cell-based; how it was run: as §2
Target sequence in this assay (P40763 2-770 limits assumed): as the sequence (P40763 2-770 limits assumed) above
Target sequence in this assay (Q96SW2 whole entry partner): as the sequence (Q96SW2 whole entry partner) above

[8] = target: T1, Protein cereblon/Signal transducer and activator of transcription 3; experiment: Protac activity at CRBN/STAT3 in human SUDHL1 cells assessed as degradation of STAT3 incubated for 16 hrs by Western blot analysis; format: cell-based
Target sequence in this assay (P40763 whole entry): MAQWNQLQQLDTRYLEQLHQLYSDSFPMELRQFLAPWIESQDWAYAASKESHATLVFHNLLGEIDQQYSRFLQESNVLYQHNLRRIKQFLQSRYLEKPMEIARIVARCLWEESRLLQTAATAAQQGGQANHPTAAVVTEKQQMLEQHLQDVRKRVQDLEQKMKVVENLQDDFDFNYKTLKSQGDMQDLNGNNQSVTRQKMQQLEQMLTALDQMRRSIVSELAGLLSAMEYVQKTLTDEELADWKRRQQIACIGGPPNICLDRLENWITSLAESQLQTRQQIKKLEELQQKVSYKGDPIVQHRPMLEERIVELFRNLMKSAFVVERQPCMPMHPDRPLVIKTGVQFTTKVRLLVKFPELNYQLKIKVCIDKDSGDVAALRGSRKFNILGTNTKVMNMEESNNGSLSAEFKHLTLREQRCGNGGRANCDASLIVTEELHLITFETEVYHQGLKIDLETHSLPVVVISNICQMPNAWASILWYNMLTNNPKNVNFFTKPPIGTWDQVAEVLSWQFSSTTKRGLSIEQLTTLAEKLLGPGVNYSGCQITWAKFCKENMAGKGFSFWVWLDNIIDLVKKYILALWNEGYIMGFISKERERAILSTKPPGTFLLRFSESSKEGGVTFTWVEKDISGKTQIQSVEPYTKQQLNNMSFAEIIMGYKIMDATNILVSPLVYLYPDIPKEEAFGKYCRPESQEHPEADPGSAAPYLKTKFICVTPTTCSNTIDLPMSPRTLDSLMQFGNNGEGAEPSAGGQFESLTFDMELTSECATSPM
Target sequence in this assay (Q96SW2 whole entry): as the sequence (Q96SW2 whole entry partner) above

SU-DHL-1 = experiment: Antiproliferative activity against human SUDHL1 cells assessed as reduction in cell viability incubated for 4 days by cell-titer glo luminescent assay; format: functional, cell-based; conditions: SU-DHL-1, 96 h; how it was run: as §1
[9] = target: T2, Signal transducer and activator of transcription 3; experiment: Potency index, ratio of Ki of CJ-887 to Ki of compound for binding affinity to recombinant human His/SUMO-tagged STAT3 (127 to 688 residues) expressed in Escherichia coli Rosetta (DE3) incubated for 1 hr by fluorescence polarization assay

T2 sequence (P40763 whole entry, the tested form may be a part): as the sequence (P40763 whole entry) above

Structure (SMILES)	IC50 [1] [µM]	DC50 [3] [µM]	further results
NC(=O)CC[C@H](NC(=O)[C@@H]1CC[C@@H]2CCN(C(=O)CCCCCC#Cc3cccc4c3CN(C3CCC(=O)NC3=O)C4=O)C[C@H](NC(=O)c3cc4cc(OP(=O)(O)O)ccc4[nH]3)C(=O)N21)C(=O)NC(c1ccccc1)c1ccccc1 (stereo partly drawn)	> 2	> 10	Activity [2]: inactive; Activity [4]: inactive
CN1CC[C@H]2CC[C@@H](C(=O)N[C@@H](CCC(N)=O)C(=O)NC(c3ccccc3)c3ccccc3)N2C(=O)[C@@H](NC(=O)c2cc3cc(C(F)(F)P(=O)(O)O)ccc3[nH]2)C1			Ki [5]: 0.012 µM
NC(=O)CC[C@H](NC(=O)[C@@H]1CC[C@@H]2CCN(C(=O)CCCCCCCc3cccc4c3CN(C3CCC(=O)NC3=O)C4=O)C[C@H](NC(=O)c3cc4cc(C(F)(F)P(=O)(O)O)ccc4[nH]3)C(=O)N21)C(=O)NC(c1ccccc1)c1ccccc1 (stereo partly drawn)	0.063	0.16	
NC(=O)CC[C@H](NC(=O)[C@@H]1CC[C@@H]2CCN(C(=O)CCCC#Cc3cccc4c3CN(C3CCC(=O)NC3=O)C4=O)C[C@H](NC(=O)c3cc4cc(C(F)(F)P(=O)(O)O)ccc4[nH]3)C(=O)N21)C(=O)NC(c1ccccc1)c1ccccc1 (stereo partly drawn)	0.95	2.63	Activity [6]: inactive; Activity [7]: inactive; Activity [3]: Dose-dependent effect
NC(=O)CC[C@H](NC(=O)[C@@H]1CC[C@@H]2CCN(C(=O)CC(=O)N3CCC(C#Cc4cccc5c4CN(C4CCC(=O)NC4=O)C5=O)CC3)C[C@H](NC(=O)c3cc4cc(C(F)(F)P(=O)(O)O)ccc4[nH]3)C(=O)N21)C(=O)NC(c1ccccc1)c1ccccc1 (stereo partly drawn)	0.067	0.38	
NC(=O)CC[C@H](NC(=O)[C@@H]1CC[C@@H]2CCN(C(=O)CCCCCC#Cc3cccc4c3CN(C3CCC(=O)NC3=O)C4=O)C[C@H](NC(=O)c3cc4cc(CP(=O)(O)O)ccc4[nH]3)C(=O)N21)C(=O)NC(c1ccccc1)c1ccccc1 (stereo partly drawn)	> 2	> 10	Activity [2]: inactive; Activity [4]: inactive
CC(=O)N1CC[C@H]2CC[C@@H](C(=O)N[C@@H](CCC(N)=O)C(=O)NC(c3ccccc3)c3ccccc3)N2C(=O)[C@@H](NC(=O)c2cc3cc(OP(=O)(O)O)ccc3[nH]2)C1			Ki [5]: 0.033 µM
NC(=O)CC[C@H](NC(=O)[C@@H]1CC[C@@H]2CCN(C(=O)CCCCCC#Cc3ccc4c(c3)CN(C3CCC(=O)NC3=O)C4=O)C[C@H](NC(=O)c3cc4cc(C(F)(F)P(=O)(O)O)ccc4[nH]3)C(=O)N21)C(=O)NC(c1ccccc1)c1ccccc1 (stereo partly drawn)	0.104	0.41	
NC(=O)CC[C@H](NC(=O)[C@@H]1CC[C@@H]2CCN(C(=O)c3cnn(CCCC#Cc4cccc5c4CN(C4CCC(=O)NC4=O)C5=O)c3)C[C@H](NC(=O)c3cc4cc(C(F)(F)P(=O)(O)O)ccc4[nH]3)C(=O)N21)C(=O)NC(c1ccccc1)c1ccccc1 (stereo partly drawn)	0.241	0.18	
NC(=O)CC[C@H](NC(=O)[C@@H]1CC[C@@H]2CCN(C(=O)CCCCCC#Cc3cccc4c3CN(C3CCC(=O)NC3=O)C4=O)C[C@H](NC(=O)c3cc4cc(C(F)(F)P(=O)(O)O)ccc4[nH]3)C(=O)N21)C(=O)NCc1ccccc1 (stereo partly drawn)	0.21	0.22	DC50 [8]: 0.055 µM; IC50 (SU-DHL-1): 3.24 µM
NC(=O)CC[C@H](NC(=O)[C@@H]1CC[C@@H]2CCN(C(=O)CCCCCCNc3cccc4c3CN(C3CCC(=O)NC3=O)C4=O)C[C@H](NC(=O)c3cc4cc(C(F)(F)P(=O)(O)O)ccc4[nH]3)C(=O)N21)C(=O)NC(c1ccccc1)c1ccccc1 (stereo partly drawn)	0.059	0.09	
CC(=O)N1CC[C@H]2CC[C@@H](C(=O)N[C@@H](CCC(N)=O)C(=O)NC(c3ccccc3)c3ccccc3)N2C(=O)[C@@H](NC(=O)/C=C(\C)c2ccc(C(F)(F)P(=O)(O)O)cc2)C1			Ki [5]: 0.164 µM
NC(=O)CC[C@H](NC(=O)[C@@H]1CC[C@@H]2CCCC[C@H](NC(=O)c3cc4cc(C(F)(F)P(=O)(O)O)ccc4[nH]3)C(=O)N21)C(=O)NCc1ccccc1			Ratio Ki [9]: 7; Ki [5]: 0.007 µM
NC(=O)CC[C@H](NC(=O)[C@@H]1CC[C@@H]2CCN(C(=O)CCCCCCC#Cc3cccc4c3CN(C3CCC(=O)NC3=O)C4=O)C[C@H](NC(=O)c3cc4cc(C(F)(F)P(=O)(O)O)ccc4[nH]3)C(=O)N21)C(=O)NC(c1ccccc1)c1ccccc1 (stereo partly drawn)	0.025	0.09	
NC(=O)CC[C@H](NC(=O)[C@@H]1CC[C@@H]2CCN(C(=O)CCCCCCCCC#Cc3cccc4c3CN(C3CCC(=O)NC3=O)C4=O)C[C@H](NC(=O)c3cc4cc(C(F)(F)P(=O)(O)O)ccc4[nH]3)C(=O)N21)C(=O)NC(c1ccccc1)c1ccccc1 (stereo partly drawn)	0.042	0.15	
CC(=O)N1CC[C@H]2CC[C@@H](C(=O)N[C@@H](CCC(N)=O)C(=O)NCc3ccccc3)N2C(=O)[C@@H](NC(=O)c2cc3cc(C(F)(F)P(=O)(O)O)ccc3[nH]2)C1			Ki [5]: 0.014 µM
CNC(=O)[C@H](CCC(N)=O)NC(=O)[C@@H]1CC[C@@H]2CCN(C(=O)CCCCCC#Cc3cccc4c3CN(C3CCC(=O)NC3=O)C4=O)C[C@H](NC(=O)c3cc4cc(C(F)(F)P(=O)(O)O)ccc4[nH]3)C(=O)N21 (stereo partly drawn)	0.226	0.64	DC50 [8]: 0.89 µM; IC50 (SU-DHL-1): > 10 µM
CC(=O)N1CC[C@H]2CC[C@@H](C(=O)N[C@@H](CCC(N)=O)C(=O)NC(c3ccccc3)c3ccccc3)N2C(=O)[C@@H](NC(=O)c2cc3cc(CP(=O)(O)O)ccc3[nH]2)C1			Ki [5]: 0.584 µM
NC(=O)CC[C@H](NC(=O)[C@@H]1CC[C@@H]2CCN(C(=O)N3CCC(CCC#Cc4cccc5c4CN(C4CCC(=O)NC4=O)C5=O)CC3)C[C@H](NC(=O)c3cc4cc(C(F)(F)P(=O)(O)O)ccc4[nH]3)C(=O)N21)C(=O)NC(c1ccccc1)c1ccccc1 (stereo partly drawn)	0.099	0.18	
NC(=O)CC[C@H](NC(=O)[C@@H]1CC[C@@H]2CCN(C(=O)CCCCC#Cc3cccc4c3CN(C3CCC(=O)NC3=O)C4=O)C[C@H](NC(=O)c3cc4cc(C(F)(F)P(=O)(O)O)ccc4[nH]3)C(=O)N21)C(=O)NC(c1ccccc1)c1ccccc1 (stereo partly drawn)	0.078	0.26	
NC(=O)CC[C@H](NC(=O)[C@@H]1CC[C@@H]2CCN(C(=O)CCCn3cc(C#Cc4cccc5c4CN(C4CCC(=O)NC4=O)C5=O)cn3)C[C@H](NC(=O)c3cc4cc(C(F)(F)P(=O)(O)O)ccc4[nH]3)C(=O)N21)C(=O)NC(c1ccccc1)c1ccccc1 (stereo partly drawn)	0.232	0.25	
NC(=O)CC[C@H](NC(=O)[C@@H]1CC[C@@H]2CCN(C(=O)OCCCCC#Cc3cccc4c3CN(C3CCC(=O)NC3=O)C4=O)C[C@H](NC(=O)c3cc4cc(C(F)(F)P(=O)(O)O)ccc4[nH]3)C(=O)N21)C(=O)NC(c1ccccc1)c1ccccc1 (stereo partly drawn)	0.128	0.24	DC50 [8]: 0.049 µM; IC50 (SU-DHL-1): 2.37 µM
CN1CC[C@H]2CC[C@@H](C(=O)N[C@@H](CCC(N)=O)C(=O)NCc3ccccc3)N2C(=O)[C@@H](NC(=O)c2cc3cc(C(F)(F)P(=O)(O)O)ccc3[nH]2)C1			Ki [5]: 0.014 µM
NC(=O)CC[C@H](NC(=O)[C@@H]1CC[C@@H]2CCCC[C@H](NC(=O)c3cc4cc(OP(=O)(O)O)ccc4[nH]3)C(=O)N21)C(=O)NCc1ccccc1			Ratio Ki [9]: 2; Ki [5]: 0.025 µM
NC(=O)CC[C@H](NC(=O)[C@@H]1CC[C@@H]2CCN(CCCCCCC#Cc3cccc4c3CN(C3CCC(=O)NC3=O)C4=O)C[C@H](NC(=O)c3cc4cc(C(F)(F)P(=O)(O)O)ccc4[nH]3)C(=O)N21)C(=O)NC(c1ccccc1)c1ccccc1 (stereo partly drawn)	0.147	0.65	DC50 [8]: 0.919 µM; IC50 (SU-DHL-1): > 10 µM
NC(=O)CC[C@H](NC(=O)[C@@H]1CC[C@@H]2CCN(C(=O)CCCCCC#Cc3ccc4c(c3)C(=O)N(C3CCC(=O)NC3=O)C4)C[C@H](NC(=O)c3cc4cc(C(F)(F)P(=O)(O)O)ccc4[nH]3)C(=O)N21)C(=O)NC(c1ccccc1)c1ccccc1 (stereo partly drawn)	0.711	0.36	
NC(=O)CC[C@H](NC(=O)[C@@H]1CC[C@@H]2CCN(C(=O)CCN3CCC(C#Cc4cccc5c4CN(C4CCC(=O)NC4=O)C5=O)CC3)C[C@H](NC(=O)c3cc4cc(C(F)(F)P(=O)(O)O)ccc4[nH]3)C(=O)N21)C(=O)NC(c1ccccc1)c1ccccc1 (stereo partly drawn)	0.36	2.47	
